Results on 16 compounds are retold here after ChEMBL document CHEMBL1148437, “Synthesis, structure-activity relationships, and mechanism of drug resistance of D- and L-beta-3'-fluoro-2',3'-unsaturated-4'-thionucleosides as anti-HIV agents” (J Med Chem, 2004).

The structures appear in SMILES notation. pEC50, pIC50: −log10 of the molar value. A value given as a limit tells only on which side of the number the result lay.

In general, EC90 refers to the concentration needed for an effect of 90%. A lower EC90 goes with an effect from little substance. A word on the pIC50: it is −log10 of the IC50, conventionally taken in molar units. The term pEC50 denotes the EC50 on a negative log10 scale, so that one unit is a factor of ten.

Assay [1] has as its system PBMC. The assay is described as follows: Antiviral activity against drug-resistant HIV-1 virus (M184v) in Human peripheral blood mononuclear (PBM) cells. The format is functional. The method in brief: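 PHA-stimulated (2-3 days) human PBM cells from seronegative donors infected 1 h in bulk with molecular clone HIV-1 M184Vpitt, then cultured with 10-fold serial compound dilutions in IL-2–supplemented RPMI-1640, 5 days, 37 °C, 5% CO2. Supernatant virus pelleted and assayed for RT activity (poly(rA)·oligo(dT), 3H-TTP, 2 h, 37 °C). EC50/EC90 from concentration-response curves by median effect method.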

For assay [2], the system named is PBMC. Kind of assay: Antiviral activity against wild type HIV virus(xxBRU) in Human peripheral blood mononuclear (PBM) cells. The format is functional. In short, it runs like this:
(§1)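 PHA-stimulated (2-3 days) human PBM cells from healthy seronegative donors, Ficoll-Hypaque isolated; bulk infection 1 h (HIV-1 LAI reference; xxBru clone), 100 TCID50/1×10^7 cells (flask) or 200 TCID50/6×10^5 cells/well; 10-fold serial dilutions; RPMI-1640, 16% FBS, IL-2, DEAE-dextran; 5 days 37 °C; supernatant RT activity (poly(rA)·oligo(dT), 3H-TTP); EC50/EC90 by median effect method.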

The test system of assay [3] is PBMC. Kind of assay: (§2) Anti-HIV activity in Human peripheral blood mononuclear (PBM) cells. The format is functional. In short, it runs like this:
as §1

A short description of assay [4]: Compounds were evaluated for their potential toxic effect on uninfected […] cells. The format is ADME, cell-based. Particulars: Chlorocebus sabaeus. In short, it runs like this: (§3)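 Uninfected cells were seeded in 10-fold serial drug dilutions: Vero at 5×10^3, CEM at 2.5×10^3 and PHA-stimulated PBM at 5×10^4 cells/well. Vero were incubated 3 days, CEM 4 days and PBM 5 days, at 37 °C in 5% CO2. MTT was added overnight, followed by solubilization for 5 h and reading at 570 nm. IC50 was derived by the median effect method.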

A short description of assay [5]: Compounds were evaluated for their potential toxic effect on uninfected PHA-stimulated human Peripheral blood mononuclear (PBM) cells. The format is ADME. In short, it runs like this: as §3
Assay [6] can be described thus: Compounds were evaluated for their potential toxic effect on uninfected PHA-stimulated human T-lymphoblastoid cell line (CEM). The assay is classed as ADME. In short, it runs like this:
as §3

The test system of assay [7] is PBMC. The assay is described as §2. The assay is classed as functional, cell-based. In short, it runs like this: as §1

Take `Cc1cn([C@H]2C[C@H](N=[N+]=[N-])[C@@H](CO)O2)c(=O)[nH]c1=O` [ZIDOVUDINE]: the EC90 amounted to 0.003 µM in assay [1], 0.01 µM in assay [2] and 0.01 µM in assay [3]. Moreover, the pIC50 in assay [4] was 4.54; in assay [5], < 4.00; in assay [6], 4.84.
For `O=c1ccn([C@@H]2C=C(F)[C@H](CO)S2)c(=O)[nH]1`, the EC90 in assay [3] is > 100 µM. The pIC50 in assay [4], in assay [5] and in assay [6] was < 4.00 in each case. Besides, in assay [7], the pEC50 was < 4.00.
`Nc1nc(O)c2ncn([C@@H]3C=C(F)[C@H](CO)S3)c2n1`: the EC90 in assay [3] is > 100 µM. Further, the pIC50 in assay [4], in assay [5] and in assay [6] was < 4.00 throughout. This compound also had a pEC50 in assay [7] of 4.36.
As for `Cc1cn([C@H]2C=C(F)[C@@H](CO)S2)c(=O)[nH]c1=O`, the 90% effect concentration (EC90) in assay [3] was > 100 µM. Also, the pIC50 in assay [4], in assay [5] and in assay [6] was < 4.00 each time. For the same compound, in assay [7], the negative logarithm of the EC50 (pEC50) is < 4.00.
For the compound `O=c1ccn([C@H]2C=C(F)[C@@H](CO)S2)c(=O)[nH]1`, the EC90 in assay [3] was > 100 µM. The pIC50 in assay [4], in assay [5] and in assay [6] was < 4.00 throughout. In addition, the pEC50 in assay [7] is < 4.00.
Consider `Nc1nc(=O)n([C@H]2C=C(F)[C@@H](CO)S2)cc1F`, for which the EC90 in assay [3] is > 100 µM. Further, the pIC50 in assay [4], in assay [5] and in assay [6] was < 4.00 in each case. Besides, the pEC50 in assay [7] was < 4.00.
On to `Nc1ncnc2c1ncn2[C@H]1C=C(F)[C@@H](CO)S1`, for which the EC90 in assay [3] is > 100 µM. Besides, the pIC50 in assay [4], in assay [5] and in assay [6] was < 4.00 throughout. The pEC50 in assay [7] was < 4.00.
`Nc1ncnc2c1ncn2[C@@H]1C=C(F)[C@H](CO)S1` showed an EC90 in assay [3] of 57 µM. Moreover, the pIC50 in assay [4], in assay [5] and in assay [6] was < 4.00 each time. Also, in assay [7], the negative logarithm of the EC50 (pEC50) is 4.83.
`OC[C@H]1S[C@@H](n2cnc3c(O)ncnc32)C=C1F`: the EC90 in assay [3] is > 100 µM. For the same compound, the pIC50 in assay [4], in assay [5] and in assay [6] was < 4.00 in each case. Moreover, the pEC50 in assay [7] was < 4.00.
`Cc1cn([C@@H]2C=C(F)[C@H](CO)S2)c(=O)[nH]c1=O`: in assay [3], the EC90 was > 100 µM. Also, the pIC50 is < 4.00 in assay [4], < 4.00 in assay [5] and ≤ 4.00 in assay [6]. Further, the pEC50 in assay [7] is < 4.00.
`Nc1ccn([C@@H]2CS[C@H](CO)O2)c(=O)n1` [LAMIVUDINE] returned an EC90 in assay [2] of 0.08 µM. This counts as double-digit nanomolar.
Turning to `Nc1nc(=O)n([C@@H]2C=C(F)[C@H](CO)S2)cc1F`, the EC90 is > 100 µM in assay [1], 0.35 µM in assay [2] and 0.35 µM in assay [3]. Further, the results for the pIC50 in assay [4], in assay [5] and in assay [6] were 4.06, < 4.00 and < 4.00, respectively. The compound further gave a pEC50 in assay [7] of 7.51.
Consider `Nc1ccn([C@H]2C=C(F)[C@@H](CO)S2)c(=O)n1`, for which the concentration for an effect of 90% (EC90) in assay [3] is > 100 µM. Moreover, the pIC50 in assay [4], in assay [5] and in assay [6] was < 4.00 throughout. The pEC50 in assay [7] is < 4.00.
Regarding `OC[C@@H]1S[C@H](n2cnc3c(O)ncnc32)C=C1F`, the EC90 in assay [3] is > 100 µM. Also, the pIC50 in assay [4], in assay [5] and in assay [6] was < 4.00 in each case. Moreover, the pEC50 in assay [7] was < 4.00.
As for `Nc1nc(O)c2ncn([C@H]3C=C(F)[C@@H](CO)S3)c2n1`, the EC90 in assay [3] was > 100 µM. The pIC50 in assay [4], in assay [5] and in assay [6] was < 4.00 each time. Also, the negative-log EC50 (pEC50) in assay [7] is 4.63.
Take `Nc1ccn([C@@H]2C=C(F)[C@H](CO)S2)c(=O)n1`: the EC90 in assay [1] is > 100 µM; in assay [2] it was 1.7 µM; in assay [3], 1.7 µM. Besides, the negative-log IC50 (pIC50) in assay [4], in assay [5] and in assay [6] was < 4.00 throughout. In assay [7], this compound had a pEC50 of 6.89.
